Target in the first test: not listed separately
Nature of the test: (§1) Inhibition of Bothrops atrox venom phosphodiesterase-1 assessed as conversion of […] p-nitrophenol using bis(p-nitropheny1) phosphate as substrate preincubated for 30 mins by spectrophotometric analysis. The gist of the method:
(§2)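 Crude dried snake venom as enzyme source, 0.000742 U/well, in 33 mM Tris-HCl pH 8.8 with 30 mM magnesium acetate. Substrate 0.33 mM bis(p-nitrophenyl) phosphate. Enzyme and test sample pre-incubated 30 min, then p-nitrophenol release followed as OD/min at 410 nm, 37 °C, on a microtitre plate reader. EDTA positive control. Run in triplicate; IC50 determined.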
Consider `O=[N+]([O-])c1ccc2nc(-c3ccc(O)cc3O)[nH]c2c1`, for which the IC50 (in general, the concentration needed to halve the response being measured) was determined as 11.5 µM. With `O=[N+]([O-])c1ccc2nc(-c3cc(Cl)cc(Cl)c3O)[nH]c2c1`, the IC50 was found to be 294 µM. `O=[N+]([O-])c1ccc2nc(-c3cccc(O)c3O)[nH]c2c1`: the IC50 is 1.5 µM. Regarding `O=C(O)CN(CCN(CC(=O)O)CC(=O)O)CC(=O)O` [EDETIC ACID], the IC50 amounted to 274 µM.

As for `O=[N+]([O-])c1ccc2[nH]c(-c3ccc(Cl)cc3)nc2c1`, the half-inhibitory concentration (IC50) is 120 µM.

Regarding `COc1ccc(-c2nc3cc([N+](=O)[O-])ccc3[nH]2)cc1OC`, the IC50 was found to be 63.1 µM. As to `O=[N+]([O-])c1ccc2nc(-c3ccc(O)cc3)[nH]c2c1`, the IC50 was 2.4 µM. Turning to `O=[N+]([O-])c1ccc2nc(-c3ccc(O)c(O)c3)[nH]c2c1`, the IC50 is 5.7 µM. Turning to `O=[N+]([O-])c1ccc2nc(-c3c(O)cc(O)cc3O)[nH]c2c1`, the IC50 is 6.4 µM. The same measure, in the same setting: as for `O=[N+]([O-])c1ccc2nc(-c3ccc(O)c(O)c3O)[nH]c2c1`, the figure is 10.5 µM.

Take `O=[N+]([O-])c1ccc(-c2nc3cc([N+](=O)[O-])ccc3[nH]2)cc1`: the IC50 stood at 153 µM.

A further test relates to Bothrops atrox. Described as §1. Also noted: concentration or dose not given beside the values. The essentials:
as §2
With `O=[N+]([O-])c1ccc2[nH]c(-c3ccccc3)nc2c1`, the inhibition – broadly, the drop in the measured response relative to a control, in per cent – was less than 50%.

Take `O=[N+]([O-])c1ccc2nc(-c3ccc(Br)cc3)[nH]c2c1`: the inhibition is less than 50%. For `O=[N+]([O-])c1ccc2nc(-c3cc(Cl)ccc3O)[nH]c2c1`, the inhibition is less than 50%.

As to `O=[N+]([O-])c1ccc2nc(-c3ccc(Cl)c(Cl)c3)[nH]c2c1`, the inhibition was less than 50%. `O=[N+]([O-])c1ccc2[nH]c(-c3ccncc3)nc2c1`: the inhibition is less than 50%. The same measure, in the same setting: as for `O=[N+]([O-])c1ccc2nc(-c3ccccc3F)[nH]c2c1`, the figure is less than 50%; as for `O=[N+]([O-])c1ccc2nc(-c3ccc(Cl)cc3Cl)[nH]c2c1`, less than 50%; as for `O=[N+]([O-])c1ccc2nc(-c3cc(O)ccc3O)[nH]c2c1`, less than 50%. In the case of `O=[N+]([O-])c1ccc(Cl)c(-c2nc3ccc([N+](=O)[O-])cc3[nH]2)c1`, the inhibition is less than 50%. With `O=[N+]([O-])c1ccc2nc(-c3ccccc3O)[nH]c2c1`, the inhibition is less than 50%.

Consider `O=[N+]([O-])c1ccc2nc(-c3ccccc3Cl)[nH]c2c1`, for which the inhibition was less than 50%.

With `O=[N+]([O-])c1ccc2nc(-c3cccc4cc5ccccc5cc34)[nH]c2c1`, the inhibition is less than 50%. On to `CSc1ccc(-c2nc3ccc([N+](=O)[O-])cc3[nH]2)cc1`, for which the inhibition was less than 50%. Turning to `O=[N+]([O-])c1ccc2nc(-c3cc(Br)cc(Br)c3O)[nH]c2c1`, the inhibition is less than 50%. The same measure, in the same setting: with `COc1cccc(-c2nc3ccc([N+](=O)[O-])cc3[nH]2)c1O` the figure was less than 50%; with `O=[N+]([O-])c1ccc2nc(-c3ccsc3)[nH]c2c1`, less than 50%; with `CN(C)c1ccc(-c2nc3ccc([N+](=O)[O-])cc3[nH]2)cc1`, less than 50%. On the same count and under the same terms, as for `Cc1ccc(-c2nc3cc([N+](=O)[O-])ccc3[nH]2)cc1`, the figure is less than 50%; as for `O=[N+]([O-])c1ccc2nc(-c3cccc4c3ccc3ccccc34)[nH]c2c1`, less than 50%. As to `CCOc1cccc(-c2nc3ccc([N+](=O)[O-])cc3[nH]2)c1O`, the inhibition is less than 50%.

These data come from ChEMBL document CHEMBL1944537, “6-Nitrobenzimidazole derivatives: potential phosphodiesterase inhibitors: synthesis and structure-activity relationship” (Bioorg Med Chem, 2012).
